In ChEMBL document CHEMBL1933056, “Cytotoxic potential of novel 6,7-dimethoxyquinazolines” (Eur J Med Chem, 2012):
Activity calls are given as the source filed them. The rule behind the calls is not given here.

Columns and labels:
[1] = system: HCT-116; assay: Cytotoxicity against p53-deficient human HCT116 cells at 10 uM after 72 hrs by MTT assay; format: functional
[2] = system: HCT-116; assay: Cytotoxicity against p53-positive human HCT116 cells at 10 uM after 72 hrs by MTT assay; format: functional
[3] = system: HEY; assay: Cytotoxicity against human HEY cells at 10 uM after 72 hrs by MTT assay; format: functional
Summary of the method: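 Single-concentration MTT screen, continuous 72 h exposure at 10 µM (diluted from a 10 mM DMSO stock). MTT was added at 0.5 mg/mL final for 4 h at 37 °C, the formazan was dissolved in DMSO and absorbance read at 570 nm. Result given as % cells killed, (1 − A/C) × 100, done in triplicate. HEY cells were grown in RPMI 1640 with 10% FBS and 2 mM glutamine.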

[4] = system: HCT-116; assay: Cytotoxicity against p53-positive human HCT116 cells after 72 hrs by MTT assay; format: functional, cell-based; conditions: HCT-116, 72 h
Summary of the method: (§1)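 Cells seeded, allowed to attach, then exposed to the drug continuously for 72 h over multiple doses. MTT was added at 0.5 mg/mL final for 4 h at 37 °C, solubilized in DMSO and read at 570 nm. Inhibition = (1 − A/C) × 100. IC50 was taken from a plot of log concentration versus % inhibition, assays in triplicate, with SD from at least three independent experiments.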

[5] = system: HCT-116; assay: Cytotoxicity against p53-deficient human HCT116 cells after 72 hrs by MTT assay; format: functional, cell-based; conditions: HCT-116, 72 h; summary of the method: as §1
[6] = system: HCT-116; assay: Growth inhibition of p53-deficient human HCT116 cells at > 1 uM after 24 hrs by crystal violet staining-based microscopic analysis; format: functional, cell-based
Summary of the method: (§2)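 Cells plated at 100 cells/well and left to attach overnight. Serial compound dilutions were applied for 24 h, followed by a PBS wash and culture in drug-free medium for 8-10 days until colonies formed. Colonies were fixed in 1% glutaraldehyde for 30 min, stained with 2% crystal violet for 30 min, imaged and counted. Values are the mean of at least three independent experiments.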

[7] = system: HCT-116; assay: Anticlonogenic activity against p53-positive human HCT116 cells assessed as inhibition of colony formation at 0.1 to 20 uM after 24 hrs by crystal violet staining-based microscopic analysis; format: functional, cell-based; summary of the method: as §2
[8] = system: HCT-116; assay: Growth inhibition of p53-positive human HCT116 cells at > 1 uM after 24 hrs by crystal violet staining-based microscopic analysis; format: functional, cell-based; summary of the method: as §2
[9] = system: HCT-116; assay: Anticlonogenic activity against p53-deficient human HCT116 cells assessed as inhibition of colony formation at 0.1 to 20 uM after 24 hrs by crystal violet staining-based microscopic analysis; format: functional, cell-based; summary of the method: as §2
[10] = system: HCT-116; assay: Induction of cell cycle arrest in p53-deficient human HCT116 cells assessed as accumulation at G0/G1 phase at 1 uM after 48 hrs by flow cytometric analysis (reference value: 60%); format: functional
[11] = system: HCT-116; assay: Induction of cell cycle arrest in p53-deficient human HCT116 cells assessed as accumulation at S phase at 1 uM after 48 hrs by flow cytometric analysis (reference value: 13.5%); format: functional
[12] = system: HCT-116; assay: Induction of cell cycle arrest in p53-deficient human HCT116 cells assessed as accumulation at G2/M phase at 1 uM after 24 hrs by flow cytometric analysis (reference value: 24.5%); format: functional
[13] = system: HCT-116; assay: Induction of cell cycle arrest in p53-deficient human HCT116 cells assessed as accumulation at G2/M phase at 1 uM after 48 hrs by flow cytometric analysis (reference value: 24.5%); format: functional
[14] = system: HCT-116; assay: Growth inhibition of p53-positive human HCT116 cells at > 5 uM after 24 hrs by crystal violet staining-based microscopic analysis; format: functional, cell-based; summary of the method: as §2
[15] = system: HCT-116; assay: Induction of cell cycle arrest in p53-deficient human HCT116 cells assessed as accumulation at S phase at 1 uM after 24 hrs by flow cytometric analysis (reference value: 13.5%); format: functional
[16] = system: HCT-116; assay: Growth inhibition of p53-deficient human HCT116 cells at > 5 uM after 24 hrs by crystal violet staining-based microscopic analysis; format: functional, cell-based; summary of the method: as §2
[17] = system: HCT-116; assay: Induction of cell cycle arrest in p53-deficient human HCT116 cells assessed as accumulation at G0/G1 phase at 1 uM after 24 hrs by flow cytometric analysis (reference value: 60%); format: functional

Compound	Activity [1] [%]	Activity [2] [%]	Activity [3] [%]	IC50 [4] [µM]	IC50 [5] [µM]	further results
COc1cc2nc(-c3ccc(C)cc3)nc(N)c2cc1OC	16	5	2	–	–	–
COc1cccc(-c2nc(N)c3cc(OC)c(OC)cc3n2)c1	20	19	7	–	–	–
COc1cc2nc(-c3cccc(Cl)c3)nc(N=[N+]=[N-])c2cc1OC	45	56	35	10	10	–
COc1cc2nc(-c3ccccc3Cl)nc(N)c2cc1OC	–	18	4	–	–	–
COc1cc2nc(Cc3cccc4ccccc34)[nH]c(=O)c2cc1OC	79	80	66	1.7	0.7	growth inhibition (GI) [6]: Active; Activity [7]: Active; growth inhibition (GI) [8]: Active; Activity [9]: Active
COc1ccc(-c2nc(N)c3cc(OC)c(OC)cc3n2)cc1	42	21	17	–	–	–
COc1cc2nc(-c3cccc(C)c3)nc(N=[N+]=[N-])c2cc1OC	71	55	42	9	> 10	–
COc1cc2nc(CNc3ccc(NS(C)(=O)=O)cc3)[nH]c(=O)c2cc1OC	14	28	9	–	–	–
COc1cc2nc(-c3cccc(C)c3)nc(N)c2cc1OC	27	20	6	–	–	–
COc1cc2nc(Nc3ccc([N+](=O)[O-])cc3)nc(N)c2cc1OC	22	42	4	–	–	–
COc1cc2nc(-c3cccc(Cl)c3)[nH]c(=O)c2cc1OC	37	35	42	–	–	–
COc1cc2nc(-c3ccccc3Cl)nc(N=[N+]=[N-])c2cc1OC	63	50	43	8	> 10	–
COc1cc2nc(Nc3ccccc3-c3ccccc3NS(C)(=O)=O)nc(N)c2cc1OC	95	95	94	6	5	Activity [10]: 54.5%; Activity [11]: 9%; Activity [7]: Active; Activity [12]: 23%; Activity [13]: 34.5%; growth inhibition (GI) [14]: Active; Activity [15]: 14%; Activity [9]: Active; growth inhibition (GI) [16]: Active; Activity [17]: 61%
CCCCn1c(-c2ccc(NC(C)=O)cc2)nc2cc(OC)c(OC)cc2c1=O	17	19	6	–	–	–
COc1cc2nc(-c3cccc(NC(C)=O)c3)[nH]c(=O)c2cc1OC	22	16	12	–	–	–
COc1cc2nc(-c3ccc(C)cc3)nc(N=[N+]=[N-])c2cc1OC	66	47	29	8	9	–
COc1cc2nc(Cc3ccc(Cl)cc3)[nH]c(=O)c2cc1OC	57	63	49	9	> 10	–
COc1cccc(-c2nc(N=[N+]=[N-])c3cc(OC)c(OC)cc3n2)c1	24	25	13	–	–	–
CCCCn1c(-c2cccc(NS(C)(=O)=O)c2)nc2cc(OC)c(OC)cc2c1=O	27	26	9	–	–	–
COc1cc2nc(CNc3ccc(C(=O)O)cc3)[nH]c(=O)c2cc1OC	8	30	0.5	–	–	–
COc1ccc(-c2nc3cc(OC)c(OC)cc3c(=O)[nH]2)cc1	3	10	2	–	–	–
CCCCn1c(-c2cccc(-c3nnn[nH]3)c2)nc2cc(OC)c(OC)cc2c1=O	3	13	4	–	–	–
COc1ccc(NCc2nc3cc(OC)c(OC)cc3c(=O)[nH]2)cc1	22	38	19	–	–	–
COc1cc2nc(CNc3cccc(NS(C)(=O)=O)c3)[nH]c(=O)c2cc1OC	31	34	23	–	–	–
COc1ccc(-c2nc(N=[N+]=[N-])c3cc(OC)c(OC)cc3n2)cc1	48	58	42	10	7	–
CCCCn1c(-c2ccc(-c3nnn[nH]3)cc2)nc2cc(OC)c(OC)cc2c1=O	8	15	2	–	–	–
COc1cc2nc(Cc3ccccc3Cl)[nH]c(=O)c2cc1OC	50	59	35	9	> 10	–
CCCCn1c(-c2ccc(NS(C)(=O)=O)cc2)nc2cc(OC)c(OC)cc2c1=O	4	6	0.5	–	–	–
COc1cc2nc(-c3cccc(Cl)c3)nc(N)c2cc1OC	2	19	3	–	–	–
